Test results published in ChEMBL document CHEMBL1149155, “Development of a new radioligand, N-(5-fluoro-2-phenoxyphenyl)-N-(2-[18F]fluoroethyl-5-methoxybenzyl)acetamide, for pet imaging of peripheral benzodiazepine receptor in primate brain” (J Med Chem, 2004).

Assays:
[1] = target: GABA-A receptor; anion channel; assay: In vitro inhibition of [11C]flumazenil binding to GABA-A central benzodiazepine receptor of rat brain
Outline: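 Rat brain sagittal cryosections (20 μm, male Sprague-Dawley) preincubated 20 min at 25 °C in 50 mM Tris-HCl pH 7.4, then incubated 30 min at 37 °C with [11C]flumazenil (1 nM) and compound 0.1–1000 nM; nonspecific binding defined with 10 μM flumazenil. Cerebellum radioactivity read by imaging plate; probit-derived IC50 converted to Ki; n = 3.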

[2] = target: Translocator protein (Rattus norvegicus, UniProt P16257); assay: In vitro inhibition of [11C]2 binding to Peripheral benzodiazepine receptor (PBR) in rat brain; type: tissue-based
Translocator protein (Rattus norvegicus, UniProt P16257), sequence (P16257 whole entry, looked up): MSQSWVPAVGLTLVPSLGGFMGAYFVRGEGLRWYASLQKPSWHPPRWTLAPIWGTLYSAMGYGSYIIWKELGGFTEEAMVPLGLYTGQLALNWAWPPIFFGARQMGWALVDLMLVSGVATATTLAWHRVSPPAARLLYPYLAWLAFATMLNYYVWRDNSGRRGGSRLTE

[3] = Partition coefficient of the compound; type: physicochemical; settings: octanol/water
Outline: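 LogD measured by shake-flask partition between phosphate buffer (pH 7.4) and octanol; mean of n = 3.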

[4] = organism: Mus musculus; assay: Compound was tested for radioactivity level in mice adrenal glands (Compound is radiolabeled); type: ADME, organism-based, Adrenal gland; settings: in vivo
Outline: (§1)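 Male ddY mice (30–40 g, 9 weeks) given 18F-ligand in saline (average 8 MBq) via tail vein; four per time point killed at 5, 15, 30, 60, 120 min. Brain, liver, lung, heart, kidney, adrenal, bone and blood weighed and gamma-counted; decay-corrected %ID/g wet tissue.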

[5] = organism: Mus musculus; assay: Compound was tested for radioactivity level in mice brain (Compound is radiolabeled); 2.2-4.9% ID/g; type: ADME, organism-based; settings: in vivo; outline: as §1
[6] = organism: Mus musculus; assay: Compound was tested for radioactivity level in mice kidney (Compound is radiolabeled); type: ADME, organism-based; settings: in vivo; outline: as §1
[7] = organism: Mus musculus; assay: Compound was tested for radioactivity level in mice lungs (Compound is radiolabeled); type: ADME, organism-based; settings: in vivo; outline: as §1
[8] = organism: Mus musculus; assay: Compound (0.09% dose/g) was tested for accumulation in mice bone (Compound is radiolabeled) after 120 min; No increase; type: ADME, organism-based, Bone element; settings: in vivo, 2 h; outline: as §1
[9] = Half life was determined; type: ADME; settings: rat
[10] = organism: Mus musculus; assay: Compound (0.31% dose/g) was tested for accumulation in mice bone (Compound is radiolabeled) after 30 min; Low increase; type: ADME, organism-based; settings: in vivo, 0.5 h; outline: as §1
[11] = organism: Mus musculus; assay: Compound was tested for radioactivity level in mice heart (Compound is radiolabeled); type: ADME, organism-based; settings: in vivo; outline: as §1
[12] = target: GABA-A receptor; anion channel; assay: Inhibition of [11C]flumazenil binding to GABA-A central benzodiazepine receptor of monkey brain
[13] = target: Translocator protein (Homo sapiens, UniProt P30536); assay: Binding affinity for Peripheral benzodiazepine receptor compared to [11C]2 in monkey brain (No affinity); set-up: species or system Cercopithecidae; settings: target entry is the homologue from another species
Translocator protein (Homo sapiens, UniProt P30536), sequence (P30536 whole entry): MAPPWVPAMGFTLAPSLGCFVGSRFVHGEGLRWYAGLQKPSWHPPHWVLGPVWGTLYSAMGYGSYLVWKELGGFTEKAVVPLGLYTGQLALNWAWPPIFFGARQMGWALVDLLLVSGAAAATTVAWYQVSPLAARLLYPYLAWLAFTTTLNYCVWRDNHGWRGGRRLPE

Row | SMILES | Ki [1] | Ki [2] | logD [3] | Radioactivity level [4] | Radioactivity level [5] | Radioactivity level [6] | Radioactivity level [7] | Activity [8] | T1/2 [9] | Activity [10] | Radioactivity level [11] | IC50 [12] | IC50 [13]
1 | COc1ccc(OCCOS(=O)(=O)c2ccc(C)cc2)c(CN(C(C)=O)c2cc(F)ccc2Oc2ccccc2)c1 | > 1000 nM | 18.1 nM | 4.65 | – | – | – | – | – | – | – | – | – | –
2 | COc1ccc(OC)c(CN(C(C)=O)c2cc(F)ccc2Oc2ccccc2)c1 | > 1000 nM | 0.16 nM | 3.65 | – | – | – | – | – | – | – | – | – | –
3 | COc1ccc(OCCF)c(CN(C(C)=O)c2cc(F)ccc2Oc2ccccc2)c1 | > 1000 nM | 0.078 nM | 3.81 | > 5% | < 4.9% | > 5% | > 5% | Not Active | 1.83 h | Partially active | > 5% | – | –
4 | CCC(C)N(C)C(=O)c1cc2ccccc2c(-c2ccccc2Cl)n1 (stereo not drawn) [PK-11195] | > 1000 nM | – | 2.78 | – | – | – | – | – | – | – | – | – | –
5 | CC(=O)Nc1cc(F)ccc1Oc1ccccc1 | – | – | – | – | – | – | – | – | – | – | – | > 10000 nM | Not Active
6 | COc1ccc(OCI)c(CN(C(C)=O)c2cc(F)ccc2Oc2ccccc2)c1 | > 1000 nM | 4.8 nM | 4.02 | – | – | – | – | – | – | – | – | – | –
7 | COc1ccc(OCF)c(CN(C(C)=O)c2cc(F)ccc2Oc2ccccc2)c1 | > 1000 nM | 0.17 nM | 3.7 | > 5% | – | > 5% | > 5% | 5.6% | 1.83 h | – | > 5% | – | –
